Calls of active or inactive are those of the source.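 Rule for the calls: active = inhibition of 30% or more at any tested concentration; inactive = the rest.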

Experimental findings from PubChem BioAssay AID588679 (Southern Research Specialized Biocontainment Screening …, 2011) are described below.

The assay addresses M17 leucyl aminopeptidase (Plasmodium falciparum 3D7). The assay is described as follows: PfM17LAP leucine aminopeptidase inhibitors, dose response, counter-screen for PfM18AAP inhibitor project, biochemical, QFRET (AID 588679). Conditions: recombinant PfM17LAP, H-Leu-NHMec fluorogenic cleavage. The method, boiled down: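 Replication: each concentration tested in triplicate; system: purified recombinant Plasmodium falciparum M17 leucine aminopeptidase; medium: Tris buffer pH 7.5 with 2 mM CoCl2, 2% DMSO; measured by: fluorescence, ex 370 nm, em 460 nm; times: 90 min reaction, room temperature; read-out basis: percent inhibition normalized to controls, IC50 from logistic fit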
(The purpose of a counterscreen is to sort out artefacts and off-target activity.)

The term IC50 denotes the point on the concentration scale where inhibition reaches its midpoint. Turning to `Oc1ccc(-c2csc(Cc3cc4ccccc4[nH]3)n2)cc1O`, the IC50 was 22 µM.
On to `NCc1cc2c3c(c(=O)oc2c(O)c1O)CCC3`, for which, where the note is “at 100 µM (top of the series)”, the inhibition result is “inactive”.
The same measure, in the same setting: next, `COc1ccc(-c2nc(-c3ccccc3)c(-c3ccccc3)[nH]2)cc1OC`: “inactive”; `COc1ccc(CCNc2c3c(nc4ccccc24)CCCC3)cc1OC`: “inactive”.
In the case of `Oc1ccc(CCN2CCc3ccccc3C2)cc1O`, the IC50 is 58.6 µM.
As to `COc1ccc(CC(=O)O)cc1OC`, the inhibition result (at 100 µM (top of the series)) is “inactive”.
In the case of `O=C(O)CCCCNc1c2ccccc2nc2ccccc12`, the inhibition result (at 50 µM (top of the series)) was “inactive”.
As to `COc1ccc(CCN(C)CCc2ccccc2)cc1OC`, under “at 100 µM (top of the series)”, the inhibition entry is “inactive”.
For the molecule `COc1ccc(CCN(C)c2ccnc3ccccc23)cc1OC`, the inhibition entry (at 100 µM (top of the series)) is “inactive”.
Same read-out and setting: the entry for `COc1ccc(CCNc2c3ccccc3nc3ccccc23)cc1OC` is “inactive”.
Consider `Oc1ccc(CCNc2cncc3ccccc23)cc1O`, for which the IC50 was 26.6 µM.
Consider `COc1ccc(-c2csc(-c3ccccc3OC)n2)cc1OC`, for which the inhibition entry (at 100 µM (top of the series)) is “inactive”.
Still for that read-out and setting: next, `COc1ccc(CCCNc2c3ccccc3nc3ccccc23)cc1OC`: “inactive”.
For `O=C1OCCN1CCc1nc(-c2ccc(O)c(O)c2)cs1`, the IC50 is 37 µM.
As for `COc1ccc2c(c1)C(=O)C(N)CC2` (configuration not stated), the inhibition entry (at 100 µM (top of the series)) was “inactive”.
Take `Oc1ccc(CCNc2c3c(nc4ccccc24)CCCC3)cc1O`: the IC50 was 61.8 µM.
As to `CC(C)(C)C(=O)OCc1nc(-c2ccc(O)c(O)c2)cs1`, the IC50 was 29.4 µM.
As to `COc1ccc(CCNC2CCN(C)CC2)cc1OC`, the inhibition entry (at 100 µM (top of the series)) was “inactive”.
The same measure, in the same setting: next, `COc1ccc(CCNc2ccnc3ccccc23)cc1OC`: “inactive”; `COc1ccc(CCN2CCN(C)CC2)cc1OC`: “inactive”.
On to `CCC(C)c1ccc(N)c(O)c1` (configuration not stated), for which the IC50 was 37.6 µM.
The same measure, in the same setting: the figure for `Nc1cc(C(=O)c2ccccc2)ccc1O` is 31.4 µM.
Turning to `O=c1cc(CO)oc(CN2CCCCC2)c1O`, the inhibition entry (at 100 µM (top of the series)) is “inactive”.
Still for that read-out and setting: next, `Oc1ccc(CCCNc2c3ccccc3nc3ccccc23)cc1O`: “inactive”; `COc1ccc(CCNc2ccncc2)cc1OC`: “inactive”; `COc1ccc(CCNC2CCN(Cc3ccccc3)CC2)cc1OC`: “inactive”.
With `O=c1ccc2cc(O)c(O)cc2o1`, the IC50 is 35.3 µM.
Take `O=C1c2ccc3c4c(ccc(c24)C(=O)N1O)CC3`: where the note is “at 100 µM (top of the series)”, the inhibition entry is “inactive”.
Take `Oc1ccc(CCNc2cccc3ccccc23)cc1O`: the IC50 was 26.9 µM.
On the same count and under the same terms, next, `O=c1cc(CN2CCN(Cc3ccccc3)CC2)c2ccc(O)c(O)c2o1`: 94 µM; `CCOc1cccc(-c2nc(-c3ccc(O)c(O)c3)cs2)c1`: 23.5 µM.
Regarding `COc1ccc(CCC(=O)O)cc1OC`, for the setting “at 100 µM (top of the series)”, the inhibition entry is “inactive”.
The same measure, in the same setting: the entry for `COc1ccc(CCNc2cccc3ccccc23)cc1OC` is “inactive”; for `COc1ccc(CCNc2ccc3ccccc3c2)cc1OC` it is “inactive”.
In the case of `Cc1ccc(-c2nc(-c3ccc(O)c(O)c3)cs2)cc1`, the IC50 is 21.1 µM.
For the molecule `Cc1c(O)c(=O)ccn1CCNc1c2ccccc2nc2ccccc12`, the inhibition entry (at 100 µM (top of the series)) is “inactive”.
Still for that read-out and setting: next, `NCCNc1c2ccccc2nc2ccccc12`: “inactive”; `COc1ccc(-c2csc(-c3ccccc3)n2)cc1OC`: “inactive”.
Still for that read-out and setting: the entry for `Oc1ccc(CCNc2c3ccccc3nc3ccccc23)cc1` is “inactive”.
For `Oc1ccc(CCNc2ccc3ccccc3c2)cc1O`, the IC50 was 39.7 µM.
Consider `Oc1ccc(CCNC(c2ccccc2)c2ccccc2)cc1O`, for which the IC50 is 46.8 µM.
On to `COc1ccc(CNc2c3ccccc3nc3ccccc23)cc1OC`, for which, where the note is “at 100 µM (top of the series)”, the inhibition result is “inactive”.
As for `Cc1c(-c2ccccc2)[nH]c(-c2ccc(O)c(O)c2)[n+]1O`, the 50% inhibitory concentration (IC50) was 69.2 µM.
On to `COc1cccc(CCNc2c3ccccc3nc3ccccc23)c1`, for which, where the note is “at 100 µM (top of the series)”, the inhibition entry is “inactive”.
Still for that read-out and setting: next, `COc1ccc(CCN2CCc3ccccc3C2)cc1OC`: “inactive”.
With `O=C(O)CCCNc1c2ccccc2nc2ccccc12`, the inhibition result (at 50 µM (top of the series)) is “inactive”.
Take `COc1ccc(CCN(C)c2ccncc2)cc1OC`: the inhibition result (at 100 µM (top of the series)) is “inactive”.
As for `O=S1(=O)c2ccccc2-c2cc(-c3nc(-c4ccc(O)c(O)c4)[nH]c3-c3ccccc3)ccc21`, the IC50 is 20 µM.
For `Cc1nc(NCCc2ccc(O)c(O)c2)c2c3c(sc2n1)CCC3`, the IC50 is 25.3 µM.
Turning to `CCC(C)C(=O)Nc1ccccc1O` (configuration not stated), for the setting “at 100 µM (top of the series)”, the inhibition result is “inactive”.
The same measure, in the same setting: the entry for `COc1ccc(CCNc2cncc3ccccc23)cc1OC` is “inactive”; for `Cc1c(OCc2ccccc2)c(=O)ccn1CCNc1c2ccccc2nc2ccccc12` it is “inactive”.
Regarding `CCC(C)C(=O)Nc1ccccc1N` (configuration not stated), under “at 100 µM (top of the series)”, the inhibition result is “inactive”.
The same measure, in the same setting: next, `COc1cccc(-c2nc(-c3ccc(OC)c(OC)c3)cs2)c1`: “inactive”; `O=C(c1ccco1)N1CCN(Cc2cc(=O)c(O)c[nH]2)CC1`: “inactive”.
With `CN(CCc1ccc(O)c(O)c1)c1ccnc2ccccc12`, the IC50 was 18 µM.
Take `O=C(c1ccco1)N1CCN(Cc2cc(=O)c(O)co2)CC1`: for the setting “at 100 µM (top of the series)”, the inhibition entry was “inactive”.
